Data set [1] has as its system Plasmodium falciparum. In words: Ratio of IC50 for chloroquine/pyrimethamine-resistant Plasmodium falciparum V1/S infected in red blood cells to IC50 for wild type Plasmodium falciparum 3D7A infected in red blood cells. Type of data set: functional.
The test system of data set [2] is Plasmodium falciparum. In words: Antiplasmodial activity against Plasmodium falciparum 3D7A infected in red blood cells preincubated for 24 hrs followed by [3H]-hypoxanthine addition measured after 24 hrs by scintillation counting. The format is functional, cell-based. In a few lines: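 Whole-cell growth assay on sensitive P. falciparum strain 3D7A by [3H]hypoxanthine incorporation; two or three independent biological replicates per value.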

Data set [3] can be described thus: Ratio of IC50 for chloroquine/pyrimethamine-resistant Plasmodium falciparum Dd2 infected in red blood cells to IC50 for wild type Plasmodium falciparum 3D7A infected in red blood cells. Type of data set: functional.
In data set [4] the test system is Plasmodium falciparum. In words: Ratio of IC50 for chloroquine/pyrimethamine/atovaquone-resistant Plasmodium falciparum Tm90C2B infected in red blood cells to IC50 for wild type Plasmodium falciparum 3D7A infected in red blood cells. The format is functional.
Data set [5] relates to Plasmodium falciparum. In words: Antimalarial activity against Plasmodium falciparum 3D7 0087/N9 infected in po dosed SCID mouse assessed as reduction in parasitemia administered 3 days post infection dosed once a day for four consecutive days measured after 7 days. The format is functional. The conditions noted are these: 3D7 0087/N9, po. In a few lines: (§1)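 SCID mice engrafted with human parasite P. falciparum Pf 3D70087/N9; oral dosing started 3 days after infection, once daily for four consecutive days; parasitemia compared with untreated controls.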

Data set [6] is described as follows: Solubility of the compound in fasted state stimulated intestinal fluid at pH 6.5 by HPLC analysis. Type of data set: physicochemical. The conditions noted are these: fasted state simulated intestinal fluid. The method in brief:
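Solubility measured in fasted state simulated intestinal fluid, pH 6.5.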

The nature of data set [7]: Lipophilicity, log D of compound at pH 7.4 by chromatographic method. The format is physicochemical. The conditions noted are these: buffer.
The nature of data set [8]: Ratio of IC50 for chloroquine-resistant Plasmodium falciparum 2B12 infected in red blood cells to IC50 for wild type Plasmodium falciparum […] infected in red blood cells. The format is functional.
Data set [9] is described as follows: Chemical stability of compound in SGF media at pH 1.6 after 24 hrs. The format is physicochemical. The conditions noted are these: simulated gi fluid, pH 1.6, 24 h. The method in brief:
(§2)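 Stability in simulated gastric fluid at pH 1.6, held at 37 °C for up to 24 h; checked for degradation products.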

A short description of data set [10]: AUC in Swiss CD1 mouse plasma at 500 mg/kg, po. Type of data set: ADME, organism-based. The method in brief: (§3)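 Female Swiss CD-1 mice given oral doses of 300 and 500 mg/kg; in-life observations, body weight evolution, relative organ weight, hematology and clinical chemistry recorded; plasma exposure measured at the highest dose; two independent experiments.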

Data set [11] deals with Mus musculus. In words: Toxicity in Swiss CD1 mouse assessed as effect on in life observation at 300 to 500 mg/kg, po measured up to 24 hrs post dose by Irwin test. Type of data set: organism-based. The conditions noted are these: in vivo. The method in brief:
as §3

Data set [12] relates to Mus musculus. In words: Toxicity in Swiss CD1 mouse assessed as effect on body weight evolution at 300 to 500 mg/kg, po measured up to 24 hrs post dose by Irwin test. Type of data set: organism-based. The following applies: in vivo. In a few lines: as §3
Data set [13] relates to Mus musculus. In words: Toxicity in Swiss CD1 mouse assessed as effect on organ weight at 300 to 500 mg/kg, po measured up to 24 hrs post dose by Irwin test. The format is organism-based. The conditions noted are these: in vivo. In a few lines:
as §3

A short description of data set [14]: Ratio of TC50 for human HepG2 to IC50 for antiplasmodial activity against Plasmodium falciparum 3D7A infected in red blood cells. In a few lines:
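Denominator is the asexual P. falciparum 3D7A IC50 from a [3H]hypoxanthine incorporation assay, using two or three independent biological replicates. Numerator is the 50% toxicity value in HepG2 cells, expressed as Tox50/Pf 3D7 IC50.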

For data set [15], the system named is Mus musculus. In words: Toxicity in Swiss CD1 mouse assessed as passivity at 500 mg/kg, po measured up to 24 hrs post dose by Irwin test. Type of data set: organism-based. The following applies: in vivo.
In data set [16] the test system is Plasma. In words: Drug metabolism in Swiss CD1 mouse assessed as 2-([3,4'-Bipyridine]-2'-carbonyl)-N-(4-(pyrrolidin-1-ylmethyl)-phenyl)hydrazinecarboxamide in plasma at 300 to 500 mg/kg, po by HPLC analysis. The conditions noted are these: in vivo. Type of data set: ADME, organism-based. In a few lines: (§4)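 Mice given high oral doses (250/300 and 500 mg/kg); plasma analysed by HPLC for parent compound and breakdown products, expressed as percentage levels.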

Data set [17] in a line: Ratio of IC50 for Plasmodium falciparum HB3 infected in red blood cells to IC50 for wild type Plasmodium falciparum 3D7A infected in red blood cells. Type of data set: functional.
The subject of data set [18] is Plasmodium falciparum. In words: Ratio of IC50 for pyrimethamine-resistant Plasmodium falciparum TC08 infected in red blood cells to IC50 for wild type Plasmodium falciparum 3D7A infected in red blood cells. The format is functional.
Data set [19] has as its system Plasmodium falciparum. In words: Ratio of IC50 for chloroquine-resistant Plasmodium falciparum T9/94 infected in red blood cells to IC50 for wild type Plasmodium falciparum 3D7A infected in red blood cells. The format is functional.
The test system of data set [20] is Plasmodium falciparum. In words: Ratio of IC50 for chloroquine/atovaquone/cycloguanil-resistant Plasmodium falciparum FCR3 infected in red blood cells to IC50 for wild type Plasmodium falciparum 3D7A infected in red blood cells. The format is functional.
In data set [21] the test system is Plasmodium falciparum. In words: Ratio of IC50 for chloroquine/pyrimethamine-resistant Plasmodium falciparum Tm90C2A infected in red blood cells to IC50 for wild type Plasmodium falciparum 3D7A infected in red blood cells. The format is functional.
Data set [22] can be described thus: Volume of distribution at steady state in CD1 mouse at 1 mg/kg, iv measured up to 24 hrs post dose by LC-MS/MS analysis. Type of data set: ADME, organism-based. The following applies: in vivo, read-out: Vdss. In a few lines: (§5)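 Pharmacokinetics in mouse after a single intravenous dose of 1 mg/kg.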
Data set [23] can be described thus: Oral bioavailability in CD1 mouse at 10 mg/kg measured up to 24 hrs post dose by LC-MS/MS analysis. The format is ADME, organism-based. The conditions noted are these: in vivo. The method in brief:
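Oral bioavailability in mouse after a single oral dose of 10 mg/kg.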

The test system of data set [24] is Plasmodium falciparum. In words: Antimalarial activity against Plasmodium falciparum 3D7 0087/N9 infected in SCID mouse assessed as reduction in parasitemia at 120 mg/kg, po administered 3 days post infection dosed once a day for four consecutive days relative to control. Type of data set: functional. Set-up: scale not given: the % may be the effect or the level left. In a few lines:
as §1

In data set [25] the test system is Liver. In words: Intrinsic clearance in human liver microsomes at 0.5 uM up to 45 mins in presence of NADPH by HPLC-MS/MS analysis. The format is ADME, microsome. The conditions noted are these: 0.75 h.
Data set [26] relates to HepG2. In words: Cytotoxicity against human HepG2 cells at 25 uM. The format is cell-based. The following applies: hepg2, 25 µM. In a few lines:
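HepG2 cells exposed to compound at 25 μM to assess mammalian cytotoxicity.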

Data set [27] deals with Plasmodium falciparum. In words: Antimalarial activity against Plasmodium falciparum 3D7 0087/N9 infected in po dosed mouse assessed as average daily exposure in whole blood required to reduce parasitemia administered 3 days post infection dosed once a day for four consecutive days measured 7 days post dose. Type of data set: functional, organism-based.
Data set [28] relates to Mus musculus. In words: (§6) Clearance in CD1 mouse at 1 mg/kg, iv measured up to 24 hrs post dose by LC-MS/MS analysis. Type of data set: ADME, organism-based. The following applies: mouse, in vivo, 24 h. The method in brief: as §5
A short description of data set [29]: Half life in CD1 mouse at 1 mg/kg, iv measured up to 24 hrs post dose by LC-MS/MS analysis. Type of data set: ADME, organism-based. The following applies: in vivo. The method in brief:
as §5

Data set [30] in a line: Chemical stability in SGF media at pH 1.6 after 14 hrs. The format is physicochemical. The conditions noted are these: simulated gi fluid, pH 1.6, 14 h. In a few lines: as §2
Data set [31] has as its system Plasma. In words: Drug metabolism in Swiss CD1 mouse assessed as 2-(3-(Pyridin-3-yl)-5-(trifluoromethyl)benzoyl)-N-(4-(pyrrolidin-1-ylmethyl)phenyl)hydrazinecarboxamide in plasma at 300 to 500 mg/kg, po by HPLC analysis. Type of data set: ADME, organism-based. The conditions noted are these: in vivo. The method in brief:
as §4

Data set [32] is described as follows: as §6. Type of data set: ADME, organism-based. The following applies: CD1, mouse, in vivo. The method in brief: as §5
For data set [33], the system named is Plasmodium falciparum. In words: Antimalarial activity against Plasmodium falciparum 3D7 0087/N9 infected in SCID mouse assessed as reduction in parasitemia at 50 mg/kg, po administered 3 days post infection dosed once a day for four consecutive days measured 2 days. Type of data set: functional, organism-based. In a few lines:
as §1

Values after ≈ are worked out from the molar mass of the structure shown. Active and inactive are the calls of the source. The calls are words filed in the database; no cut-off is given here.

On to `c1cncc(-c2ccnc(-c3nnc(Nc4ccc(CN5CCCC5)cc4)o3)c2)c1`, for which the “Ratio IC50” value in [1], in [3], in data set [4] and in [8] was 1 throughout. The half-maximal inhibitory concentration (IC50) (usually the point on the concentration scale where inhibition reaches its midpoint) in data set [2] was 20 nM. The ED90 in data set [5] worked out at 12.4 mg/kg. The solubility (commonly the concentration that dissolves in the medium under given conditions) in [6] was above 1000 µg/mL. Moreover, in data set [7], the chromatographic logD (as a rule, lipophilicity estimated from chromatographic retention) was 1.3. Further, in data set [9], the Stability entry is on record as “Stable”. For the same molecule, the exposure (AUC) (usually the area under the concentration-time curve, a measure of exposure) in data set [10] was 68900 ng·h/mL. The Activity entry in data set [11] was “Non-Toxic”; in [12], “Non-Toxic”; in data set [13] it was “Non-Toxic”; in data set [15] it was “Toxic”. Besides, the Ratio in data set [14] was above 1000. For the same molecule, in [16], the Drug metabolism entry is “Metabolite_Detected”.

As for `CN1CCOc2ccc(Nc3nnc(-c4cccc(-c5cccnc5)c4)o3)cc2C1`, the “Ratio IC50” value in [1], in data set [17], in [3], in data set [18], in data set [19] and in data set [4] was 1 each time. The “Ratio IC50” value in data set [20] and in data set [21] was 1 in each case. Also, in data set [2], the IC50 turned out to be 70 nM. The Vd in data set [22] was found to be 2.6 L/kg. Also, the bioavailability – broadly, the share of a dose that reaches the circulation, judged against a reference dose that is usually intravenous – in [23] was found to be 26.6%. The Activity was 81% in data set [24] and “Non-Toxic” in [26]. The intrinsic clearance in [25] turned out to be 13.7 mL/min/g. The ED90 in [5] is above 120 mg/kg. Also, the Ratio in data set [14] is above 100.

`FC(F)(F)c1cc(-c2cccnc2)cc(-c2nnc(Nc3ccc(CN4CCCC4)cc3)o2)c1` displayed an IC50 in data set [2] of 30 nM. Moreover, in data set [27], the AUCED90 is below 6.1 µg.hr/ml/day. Moreover, the clearance (in general, a measure of how efficiently the substance is removed, as volume per time) in [28] came out at 19.5 mL/min/kg. This molecule displayed a bioavailability in [23] of 89%. In addition, in data set [5], the ED90 is below 20 mg/kg. In addition, the chromatographic logD in [7] was determined as 3.3. The half-life – broadly, how long it takes for the measured level to halve – in [29] is 84 min. Further, the Stability entry in [30] is “Unstable”. Further, in [31], the Drug metabolism entry is “Metabolite_Detected”.

With `CN1CCc2ccc(Nc3nnc(-c4cc(-c5cccnc5)cc(C(F)(F)F)c4)o3)cc2C1`, the “Ratio IC50” value in data set [1], in data set [17], in data set [3], in data set [18], in [19] and in [4] was 1 each time. Moreover, the “Ratio IC50” value in [20] and in data set [21] was 1 each time. In [2], this molecule showed a half-maximal inhibitory concentration (IC50) of 20 nM. Besides, the AUCED90 in data set [27] worked out at 2.2 µg.hr/ml/day. Also, in data set [32], the clearance was in the range of 42 to 43 mL/min/kg. In addition, in data set [22], the Vd amounted to 3.5 L/kg. The same molecule showed a bioavailability in [23] of 90%. Further, the intrinsic clearance in data set [25] came out at 0.9 mL/min/g. Further, the ED90 in data set [5] was 9.3 mg/kg. Also, the solubility in [6] is 1.2 µg/mL (≈ 2.66 µM).

Consider `CN(C)Cc1ccc(Nc2nnc(-c3cc(-c4cccnc4)cc(C(F)(F)F)c3)o2)cc1`, for which half-maximal inhibition in data set [2] (IC50) required 30 nM. The AUCED90 in data set [27] is below 2.5 µg.hr/ml/day. The molecule further registered a clearance in [28] of 76.9 mL/min/kg. The bioavailability in [23] was 100%. Besides, in data set [5], the ED90 was below 20 mg/kg. Also, the concentration in solution in [6] (solubility) came to 57 µg/mL (≈ 130 µM). Moreover, the result in [33] was Active. In addition, the chromatographic logD in data set [7] is 3.2 to 3.3. Moreover, in data set [29], the half-life is 17.4 min.

(Values after ChEMBL document CHEMBL4017499, “The Discovery of Novel Antimalarial Aminoxadiazoles as a Promising Nonendoperoxide Scaffold” (J Med Chem, 2017).)
